Results reported in PMC2887059 (Journal of Medicinal Chemistry, 2010).

How the values were obtained:
[1] = system: NF-κB activation (HEK293-NF-κB-Luc cells, PMA/ionomycin); assay type: cell-based, human; details: HEK293 NF-κB-luciferase reporter; for fold drop in activity relative to 1a: versus 1a
[2] = system: 92 targets (cloned human or rodent receptors, ion channels, and transporters); assay: NIMH-PDSP receptor, ion channel and transporter panel; assay type: binding; details: of 92 targets screened, 10 μM
[3] = Metabolic stability in mouse hepatic microsomes; assay type: in vitro ADME; details: 1 h
PKC-β = details: concentrations up to 8 μM; cited from earlier work
IKK-β = details: concentrations up to 8 μM; cited from earlier work
[4] = Plasma stability, mouse plasma; assay type: in vitro ADME; details: mouse plasma/PBS; compound at 40 μM, 3 h
PKC-θ = details: concentrations up to 8 μM; cited from earlier work
[5] = system: IL-8 production in HEK293 cells; assay: IL-8 production induced by PKC activators in HEK293 cells; assay type: cell-based; details: Homo sapiens, HEK293, read-out: IC50, IL-8 production
[6] = Metabolic stability in human hepatic microsomes; assay type: in vitro ADME; details: 1 h
353 protein kinases = assay: KINOMEscan broad kinome screen; assay type: binding; details: of 353 protein kinases surveyed, 10 μM
[7] = Plasma protein binding, human plasma; assay type: in vitro ADME
Raf = assay: KINOMEscan; assay type: binding; details: 10 μM
TLK1 = target: T1, TLK1 (Homo sapiens, UniProt Q9UKI8); assay: KINOMEscan; assay type: binding; details: 10 μM
T1 sequence (Q9UKI8 1-766): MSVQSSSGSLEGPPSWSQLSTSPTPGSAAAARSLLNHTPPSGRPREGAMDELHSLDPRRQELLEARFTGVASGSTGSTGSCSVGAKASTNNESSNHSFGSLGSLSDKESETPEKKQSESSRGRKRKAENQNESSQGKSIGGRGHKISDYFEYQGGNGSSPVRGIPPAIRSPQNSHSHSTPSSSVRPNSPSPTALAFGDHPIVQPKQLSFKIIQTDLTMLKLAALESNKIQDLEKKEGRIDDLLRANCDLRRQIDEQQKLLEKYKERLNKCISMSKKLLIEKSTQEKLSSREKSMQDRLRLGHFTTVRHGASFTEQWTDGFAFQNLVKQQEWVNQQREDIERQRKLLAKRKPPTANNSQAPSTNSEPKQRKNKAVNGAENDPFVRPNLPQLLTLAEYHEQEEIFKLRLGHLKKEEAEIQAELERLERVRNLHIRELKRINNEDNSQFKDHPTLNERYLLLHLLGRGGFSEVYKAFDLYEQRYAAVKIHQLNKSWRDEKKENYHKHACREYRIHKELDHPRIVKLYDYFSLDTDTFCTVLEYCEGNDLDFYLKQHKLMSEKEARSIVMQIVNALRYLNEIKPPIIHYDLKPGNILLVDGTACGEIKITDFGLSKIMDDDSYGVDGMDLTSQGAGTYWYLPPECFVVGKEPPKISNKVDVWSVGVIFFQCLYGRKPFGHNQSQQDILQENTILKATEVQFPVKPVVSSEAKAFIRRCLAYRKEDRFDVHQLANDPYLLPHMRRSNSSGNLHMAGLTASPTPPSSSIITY

[8] = In vivo dose-exposure profiling, single ip dose in male mice; details: 50 mg/kg ip, t = 3 h
[9] = system: IL-2 production by Jurkat T-cells; assay: IL-2 production by Jurkat T-cells; assay type: cell-based; details: Homo sapiens, read-out: IC50, production of IL-2
Summary of the method: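 Jurkat T cells were stimulated either with CD3/CD28 or with PMA/ionomycin in the presence of test compound. IL-2 production was measured and an IC50 derived.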

[10] = Plasma protein binding, mouse plasma; assay type: in vitro ADME
murine B-lymphocytes = assay: Anti-IgM-stimulated proliferation of murine B-lymphocytes; assay type: cell-based; details: Mus musculus, read-out: IC50, proliferation of B-lymphocytes
[11] = system: NF-κB reporter gene activation (other pathways); assay: NF-κB reporter gene activation by agonists of other NF-κB activation pathways; assay type: cell-based
[12] = system: NF-κB activation induced by TNF-α; assay: NF-κB activation through TNF-α stimulation; assay type: cell-based
JAK2 = JAK2 (Homo sapiens, UniProt O60674); assay: KINOMEscan; assay type: binding; details: 10 μM
[13] = Plasma stability, human plasma; assay type: in vitro ADME; details: human plasma/PBS; compound at 40 μM, 3 h

JAK2, sequence (O60674 whole entry): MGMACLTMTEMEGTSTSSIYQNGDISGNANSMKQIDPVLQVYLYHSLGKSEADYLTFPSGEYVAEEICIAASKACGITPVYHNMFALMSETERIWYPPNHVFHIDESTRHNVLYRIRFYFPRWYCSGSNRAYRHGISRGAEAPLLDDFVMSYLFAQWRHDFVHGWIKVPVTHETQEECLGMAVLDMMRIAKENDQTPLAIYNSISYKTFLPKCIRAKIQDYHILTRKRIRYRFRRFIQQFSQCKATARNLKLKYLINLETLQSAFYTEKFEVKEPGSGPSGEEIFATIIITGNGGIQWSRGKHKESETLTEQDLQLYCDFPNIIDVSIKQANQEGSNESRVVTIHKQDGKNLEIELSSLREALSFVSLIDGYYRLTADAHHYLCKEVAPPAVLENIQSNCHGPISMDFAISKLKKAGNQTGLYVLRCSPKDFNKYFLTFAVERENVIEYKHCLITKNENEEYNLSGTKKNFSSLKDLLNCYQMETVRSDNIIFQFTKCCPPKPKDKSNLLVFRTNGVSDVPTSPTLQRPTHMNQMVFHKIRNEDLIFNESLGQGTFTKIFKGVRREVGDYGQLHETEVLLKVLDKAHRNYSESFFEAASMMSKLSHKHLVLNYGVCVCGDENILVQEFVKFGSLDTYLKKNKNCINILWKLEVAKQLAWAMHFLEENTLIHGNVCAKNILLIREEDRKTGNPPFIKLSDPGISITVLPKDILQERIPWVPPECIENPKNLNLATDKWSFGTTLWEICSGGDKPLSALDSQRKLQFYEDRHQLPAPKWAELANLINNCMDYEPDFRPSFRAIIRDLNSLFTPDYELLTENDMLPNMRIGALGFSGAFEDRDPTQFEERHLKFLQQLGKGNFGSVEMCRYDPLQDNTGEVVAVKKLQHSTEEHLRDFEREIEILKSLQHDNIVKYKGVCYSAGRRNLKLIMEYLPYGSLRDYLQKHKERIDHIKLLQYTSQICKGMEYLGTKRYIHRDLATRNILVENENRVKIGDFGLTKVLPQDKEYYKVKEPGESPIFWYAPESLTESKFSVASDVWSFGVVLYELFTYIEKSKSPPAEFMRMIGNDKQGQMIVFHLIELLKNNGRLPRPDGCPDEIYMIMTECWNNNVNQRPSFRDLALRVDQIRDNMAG

Cc1cc2nc(N3CCC(O)CC3)n(CC(=O)c3cc(C(C)(C)C)c(O)c(C(C)(C)C)c3)c2cc1C [Compound 1k]
NF-κB inhibitory activity (in words) [1]: abolish activity

Cc1cc2[nH]c(=O)n(CC(=O)c3cc(C(C)(C)C)c(O)c(C(C)(C)C)c3)c2cc1C [Compound 19]
NF-κB inhibitory activity (in words) [1]: essentially equipotent to 1a

Cc1cc2nc(NCCCO)n(CC(=O)c3cc(C(C)(C)C)c(O)c(C(C)(C)C)c3)c2cc1C [Compound 1a, 1-(3,5-di-tert-butyl-4-hydroxyphenyl)-2-(2-((3-hydroxypropyl)amino)-5,6-dimethyl-1H-benzo[d]imidazol-1-yl)ethanone]
number of targets with greater than 50% inhibition [2]: eight | microsome stability (% remaining) mouse 1 μM ([3]; 1 μM): 0.5 % remaining | microsome stability (% remaining) mouse 10 μM ([3]; 10 μM): 19 % remaining | suppression of PKC-β (PKC-β): failed to suppress | suppression of IKK-β (IKK-β): failed to suppress | plasma stability (% remaining) mouse [4]: 100/100 % remaining | suppression of PKC-θ (PKC-θ): failed to suppress | IC50 [5]: < 100 nM | microsome stability (% remaining) human 1 μM ([6]; 1 μM): 26 % remaining | microsome stability (% remaining) human 10 μM ([6]; 10 μM): 55 % remaining | number of kinases inhibited by more than 50% (353 protein kinases): three | plasma protein binding (% bound) human 1 μM ([7]; 1 μM): 99.9 % bound | plasma protein binding (% bound) human 10 μM ([7]; 10 μM): 99.8 % bound | % inhibition of Raf (Raf): 57 % inhibition | % inhibition of TLK1 (TLK1): 70 % inhibition | observed tolerability of the cohort [8]: clear signs of morbidity | IC50 [9]: < 5000 nM | plasma protein binding (% bound) mouse 1 μM ([10]; 1 μM): 99.8 % bound | plasma protein binding (% bound) mouse 10 μM ([10]; 10 μM): 99.9 % bound | IC50 (murine B-lymphocytes): ~2000 nM | inhibition of NF-κB reporter gene activation by agonists of the other NF-κB activation pathways [11]: failing to inhibit | inhibition of NF-κB activation through TNF-α stimulation [12]: did not inhibit | % inhibition of JAK2 (JAK2): 53 % inhibition | plasma stability (% remaining) human [13]: 100/100 % remaining

Cc1cc2nc(NCCCO)n(CC(=O)c3cccc(OC(C)(C)C)c3)c2cc1C [Compound 1n]
NF-κB inhibitory activity (in words) [1]: completely inactive

Cc1cc2nc(NCCCN=[N+]=[N-])n(CC(=O)c3cc(C(C)(C)C)c(O)c(C(C)(C)C)c3)c2cc1C [Compound 1o]
fold drop in activity relative to 1a [1]: ≤ 6 fold

CC(C)(C)c1cc(C(=O)Cn2c(NCCCO)nc3ccc([N+](=O)[O-])cc32)cc(C(C)(C)C)c1O [Compound 17e]
NF-κB inhibitory activity (in words) [1]: inactive

Cc1c(C(C)(C)C)cc(O)cc1C(C)(C)C [Compound 9, 3,5-Di-t-butyl-4-methylphenol, reference compound]
NF-κB inhibitory activity (in words) [1]: inactive

CC(C)(C)c1cc(C(=O)Cn2c(NCCCO)nc3cc(Br)ccc32)cc(C(C)(C)C)c1O [Compound 1b]
fold drop in activity relative to 1a [1]: 40−80 fold

CC(C)(C)c1cc(C(=O)Cn2c(NCCCO)nc3cc([N+](=O)[O-])ccc32)cc(C(C)(C)C)c1O [Compound 1e]
fold drop in activity relative to 1a [1]: 20 fold

Cc1cc2nc(NCCCO)n(CC(=O)c3cc(C(C)(C)C)cc(C(C)(C)C)c3)c2cc1C [Compound 1l]
NF-κB inhibitory activity (in words) [1]: retained complete activity

C#CCCCCC(=O)OCCCNc1nc2cc(C)c(C)cc2n1CC(=O)c1cc(C(C)(C)C)c(O)c(C(C)(C)C)c1 [Compound 1p]
fold drop in activity relative to 1a [1]: ≤ 6 fold

Cc1cc2ncn(CC(=O)c3cc(C(C)(C)C)c(O)c(C(C)(C)C)c3)c2cc1C [Compound 18]
NF-κB inhibitory activity (in words) [1]: significant loss of activity

Cc1cc(Cc2cc(C)cc(C(C)(C)C)c2O)c(O)c(C(C)(C)C)c1 [Compound 10, 6,6′-methylenebis-(2-tert-butyl-4-methylphenol), reference compound]
NF-κB inhibitory activity (in words) [1]: inactive

Cc1cc2nc(NCCCO)n(CC(=O)c3cccc(C(C)(C)C)c3)c2cc1C [Compound 1m]
NF-κB inhibitory activity (in words) [1]: completely inactive

CC(C)(C)c1cc(C(=O)Cn2c(NCCCO)nc3ccc(Br)cc32)cc(C(C)(C)C)c1O [Compound 17b]
fold drop in activity relative to 1a [1]: 40−80 fold

CN[C@@H]1C[C@H]2O[C@@](C)([C@@H]1OC)n1c3ccccc3c3c4c(c5c6ccccc6n2c5c31)C(=O)NC4 [staurosporine, reference compound]
suppression of IKK-β (IKK-β): potent inhibition | suppression of PKC-θ (PKC-θ): potent inhibition
